Results from different studies.
Each line is one published result; the experiments were not run side by side.
Target: Activin receptor type-1B (ACVR1B, Homo sapiens, UniProt P36896)
Sequence (P36896 24-505, as in one of the studies): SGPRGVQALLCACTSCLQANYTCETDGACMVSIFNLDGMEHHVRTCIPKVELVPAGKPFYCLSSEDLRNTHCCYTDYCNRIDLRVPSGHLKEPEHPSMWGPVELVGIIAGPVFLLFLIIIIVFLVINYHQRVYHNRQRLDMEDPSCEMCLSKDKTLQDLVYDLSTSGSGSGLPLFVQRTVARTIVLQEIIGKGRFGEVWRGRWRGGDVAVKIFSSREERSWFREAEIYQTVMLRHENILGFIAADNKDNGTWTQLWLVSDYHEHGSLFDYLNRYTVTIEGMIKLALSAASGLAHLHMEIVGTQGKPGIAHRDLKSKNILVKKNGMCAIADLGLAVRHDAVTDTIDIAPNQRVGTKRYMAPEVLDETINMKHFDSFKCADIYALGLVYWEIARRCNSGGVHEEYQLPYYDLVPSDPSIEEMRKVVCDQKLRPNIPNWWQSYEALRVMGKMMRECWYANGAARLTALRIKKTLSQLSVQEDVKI

`CC1CCCN1c1nccc(-c2cnn3ncccc23)n1` (stereo not shown) has a remaining binding of 88% (binding; 1 µM).
With `O=C(c1ccc(Nc2ncc(Cl)c(-c3ccc(Cl)s3)n2)cc1)N1CCC(N2CCCC2)CC1` the remaining binding was 58% (binding, competition with immobilised ligand; 1 µM).
The remaining binding of `c1cncc(-c2cccc(Nc3nccc(NC4CCCCC4)n3)c2)c1` is reported as 75% (binding, competition with immobilised ligand; 10 µM).
With `C[C@@H](c1ccc(-n2cnc3c(N)ncnc32)cc1)N1CCc2nn(C)c(Cc3ccccc3)c2C1=O` the remaining binding was 93% (binding, competition with immobilised ligand; 0.1 µM).
`CNC(=O)[C@@H]1CC[C@@H](n2c(-c3ccc4cnccc4c3)nc3ccc(C(=O)NCc4cccc(C(N)=O)c4)cc32)C1` has a remaining binding of 100% (binding, competition with immobilised ligand; 1 µM).
With `COc1ncc2cc3ccccc3nc2c1C#N` the remaining binding was 88% (cell-free assay, competition with immobilised ligand; 5 µM).
The remaining binding of `CC(C)CC(=O)N1CCc2nc(-c3ccc(Br)cc3)nc(N(C)Cc3ccccc3)c2C1` is reported as 89% (cell-free assay, competition with immobilised ligand; 0.1 µM).
With `Cc1cnn2ncc(-c3ccnc(N(C)C)n3)c2c1` the remaining binding was 100% (binding; 1 µM).
`N#Cc1ccccc1CSc1nnc2c(n1)[nH]c1ccccc12` gave a remaining binding of 91% (binding, competition with immobilised ligand; 10 µM).
With `O=C(NCCCN1CCOCC1)c1ccc(Nc2ncc(Cl)c(-c3ccc(Cl)s3)n2)cc1` the remaining binding was 59% (binding, competition with immobilised ligand; 1 µM).
With `N[C@@H]1CCN(c2nccc(-c3cnn4ncccc34)n2)C1` the remaining binding was 100% (binding; 1 µM).
`CC(=O)C1=C(C)N(c2cccc(C(F)(F)F)c2)C(=O)N[C@@H]1c1ccc(C#N)nc1` has a remaining binding of 100% (cell-free assay, competition with immobilised ligand; 1 µM).
`O=C(Nc1c[nH]nc1C(=O)NC1CCNCC1)c1cc(F)cc(F)c1` gave a remaining binding of 90% (binding, competition with immobilised ligand; 1 µM).
For `C[C@@H]1CN(c2ccc3ncc(-c4ccc5[nH]nc(C6CC6)c5c4)n3n2)C[C@H](C)O1`, the remaining binding was 100% (binding, competition with immobilised ligand; 0.5 µM).
For `CS(=O)(=O)NCC[C@H](NC(=O)c1cncc2c1cnn2-c1ccc(F)cc1)c1ccnc(S(C)(=O)=O)c1`, the remaining binding was 100% (cell-free assay, competition with immobilised ligand; 1 µM).
For `O=C(NCCCN1CCOCC1)c1ccc(Nc2nccc(-c3cc4ccccc4s3)n2)cc1`, the remaining binding was 75% (binding, competition with immobilised ligand; 1 µM).
With `COc1ccc2c(c1)O[C@@H](c1ccc(OC)c(OC)c1)C[C@H]2NC(=O)C1(c2ccc3c(c2)OC(F)(F)O3)CC1` the remaining binding was 67% (cell-free assay, competition with immobilised ligand; 1 µM).
With `CN(CCCC(F)(F)F)c1nccc(-c2cnn3ncccc23)n1` the remaining binding was 96% (binding; 1 µM).
With `Cc1nc(C2CCN(C(=O)c3ccc(OC(F)(F)F)cc3N)CC2)c2ncc(N3CCN(C)CC3)cc2n1` the remaining binding was 86% (cell-free assay, competition with immobilised ligand; 1 µM).
For `CN(C)c1ncc(F)c(-c2cnn3ncccc23)n1`, the remaining binding was 100% (binding; 1 µM).
The remaining binding of `C=CC(=O)N1CCC(C(=O)NCC(=O)N2CCN(c3nc(-c4cnc(N)nc4C(F)F)nc(N4CCOCC4)n3)CC2)CC1` is reported as 82% (binding, competition with immobilised ligand; 1 µM).
The remaining binding of `CNC(=O)c1ccc(Nc2ncc(C(F)(F)F)c(NCc3nccnc3N(C)S(C)(=O)=O)n2)cc1` is reported as 69% (cell-free assay, competition with immobilised ligand; 0.1 µM).
With `CCN1CCN(Cc2ccc(C(=O)Nc3ccc(C)c(Oc4ccc5c(c4)CC(=O)N5)c3)cc2C(F)(F)F)CC1` the remaining binding was 100% (binding, competition with immobilised ligand; 1 µM).
`O=C(NCc1ncc(C(F)(F)F)cc1Cl)c1ccc2c(c1)C1(CCS(=O)(=O)CC1)[C@H](C1CC1)N2S(=O)(=O)c1ccc(F)cc1` has a remaining binding of 94% (cell-free assay, competition with immobilised ligand; 1 µM).
The remaining binding of `C[C@H]1CCN(c2nccc(-c3cnn4ncccc34)n2)C1` is reported as 71% (binding; 1 µM).
